Source: ChEMBL document CHEMBL1137287, “Peptidyl-urea based inhibitors of soluble epoxide hydrolases” (Bioorg Med Chem Lett, 2006)

Experiments:
[1] = target: T1, Bifunctional epoxide hydrolase 2 (Homo sapiens, UniProt P34913); experiment: Inhibition of human recombinant soluble Epoxide hydrolase
T1 sequence (P34913 whole entry): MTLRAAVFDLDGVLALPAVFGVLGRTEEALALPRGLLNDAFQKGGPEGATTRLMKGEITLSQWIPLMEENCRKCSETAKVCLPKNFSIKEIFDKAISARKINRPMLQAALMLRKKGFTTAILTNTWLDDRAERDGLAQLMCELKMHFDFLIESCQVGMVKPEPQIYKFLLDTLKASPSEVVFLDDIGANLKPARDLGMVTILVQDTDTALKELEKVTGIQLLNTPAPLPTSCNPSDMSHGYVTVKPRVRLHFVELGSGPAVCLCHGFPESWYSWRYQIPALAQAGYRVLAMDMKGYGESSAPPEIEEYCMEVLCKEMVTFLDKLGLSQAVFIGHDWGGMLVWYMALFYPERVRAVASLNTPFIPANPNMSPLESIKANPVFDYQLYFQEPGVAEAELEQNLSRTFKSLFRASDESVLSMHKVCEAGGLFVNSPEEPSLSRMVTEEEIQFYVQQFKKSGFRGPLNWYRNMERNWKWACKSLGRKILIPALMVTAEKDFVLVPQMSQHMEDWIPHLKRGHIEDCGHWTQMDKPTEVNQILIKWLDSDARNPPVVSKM

[2] = Solubility in sodium phosphate buffer at pH 7.4; format: physicochemical
How it was run: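 Solubility measured in sodium phosphate buffer, 100 mM, pH 7.4, following a previously described procedure.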

[3] = target: T2, Bifunctional epoxide hydrolase 2 (Mus musculus, UniProt P34914); experiment: Inhibition of mouse recombinant soluble Epoxide hydrolase
T2 sequence (P34914 whole entry): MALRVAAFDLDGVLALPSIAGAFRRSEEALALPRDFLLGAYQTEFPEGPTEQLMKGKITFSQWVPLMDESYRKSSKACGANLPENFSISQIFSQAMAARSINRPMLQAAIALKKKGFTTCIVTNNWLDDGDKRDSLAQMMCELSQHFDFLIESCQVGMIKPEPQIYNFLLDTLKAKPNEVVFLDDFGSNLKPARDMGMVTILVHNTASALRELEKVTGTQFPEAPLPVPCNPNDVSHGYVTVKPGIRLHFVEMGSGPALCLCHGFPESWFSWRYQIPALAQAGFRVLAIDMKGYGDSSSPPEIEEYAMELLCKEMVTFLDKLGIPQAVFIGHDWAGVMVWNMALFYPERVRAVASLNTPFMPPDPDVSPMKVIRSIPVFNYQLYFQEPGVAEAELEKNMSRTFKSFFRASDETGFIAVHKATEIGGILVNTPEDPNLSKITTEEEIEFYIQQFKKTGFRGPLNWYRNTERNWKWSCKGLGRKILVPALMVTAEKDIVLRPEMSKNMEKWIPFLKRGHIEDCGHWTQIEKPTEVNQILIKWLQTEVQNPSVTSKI

[4] = Plasma concentration in dog at 0.3 mg/kg, po after 240 min; format: ADME, organism-based, Canis lupus familiaris; set-up: dose 0.3 mg/kg, route oral
How it was run: (§1)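 Dogs given oral dose of 0.3 mg/kg per inhibitor, three different inhibitors per dog per experiment, formulated at 6 mg/mL in triglycerides (tristearate, 6 mL). AUC estimated from plasma concentration (nM) versus time (min) plot.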

[5] = Plasma concentration in dog at 0.3 mg/kg, po after 60 min; format: ADME, organism-based, Canis lupus familiaris; set-up: dose 0.3 mg/kg, route oral; how it was run: as §1
[6] = Plasma concentration in dog at 0.3 mg/kg, po after 360 min; format: ADME, organism-based, Canis lupus familiaris; set-up: dose 0.3 mg/kg, route oral; how it was run: as §1
[7] = Plasma concentration in dog at 0.3 mg/kg, po after 30 min; format: ADME, organism-based, Canis lupus familiaris; set-up: dose 0.3 mg/kg, route oral; how it was run: as §1
[8] = Plasma concentration in dog at 0.3 mg/kg, po after 120 min; format: ADME, organism-based, Canis lupus familiaris; set-up: dose 0.3 mg/kg, route oral; how it was run: as §1
[9] = Plasma concentration in dog at 0.3 mg/kg, po after 180 min; format: ADME, organism-based, Canis lupus familiaris; set-up: dose 0.3 mg/kg, route oral; how it was run: as §1
[10] = Plasma concentration in dog at 0.3 mg/kg, po after 300 min; format: ADME, organism-based, Canis lupus familiaris; set-up: dose 0.3 mg/kg, route oral; how it was run: as §1
[11] = Plasma concentration in dog at 0.3 mg/kg, po after 480 min; format: ADME, organism-based, Canis lupus familiaris; set-up: dose 0.3 mg/kg, route oral; how it was run: as §1
[12] = Plasma concentration in dog at 0.3 mg/kg, po after 15 min; format: ADME, organism-based, Canis lupus familiaris; set-up: dose 0.3 mg/kg, route oral; how it was run: as §1
[13] = AUC in dog at 0.3 mg/kg, po; format: ADME, organism-based, Canis lupus familiaris; set-up: dose 0.3 mg/kg, route oral; conditions: plasma; how it was run: as §1

IC50 [1] [µM]	solubility [2] [µM]	IC50 [3] [µM]	SMILES	other results
> 100	> 500	0.23	NC(N)=NCCC[C@H](NC(=O)CCCCCNC(=O)NC1CCCCC1)C(=O)O	
24	> 500	1.7	O=C(O)CC[C@H](NC(=O)CCCNC(=O)NC1CCCCC1)C(=O)O	
21	> 500	1.6	O=C(CCCNC(=O)NC1CCCCC1)N[C@@H](Cc1ccccc1)C(=O)O	
30	> 500	0.05	O=C(CCCNC(=O)NC1CCCCC1)N[C@@H](Cc1cnc[nH]1)C(=O)O	

More lines, now with the values behind:

SMILES	IC50 [1] [µM]	solubility [2] [µM]	IC50 [3] [µM]	other results
CC(C)[C@H](NC(=O)CCCCCNC(=O)NC1CCCCC1)C(=O)O	41	> 500	0.56	
NC(N)=NCCC[C@H](NC(=O)CNC(=O)NC1CCCCC1)C(=O)O	> 100	> 500	> 100	
O=C(O)CCCCCCCCCCCNC(=O)NC12CC3CC(CC(C3)C1)C2				concentration at 4 h [4]: 6.12 nM; concentration at 1 h [5]: 30.7 nM; concentration at 6 h [6]: 1.17 nM; concentration at 0.5 h [7]: 20.4 nM; concentration at 2 h [8]: 26.3 nM; concentration at 3 h [9]: 13.4 nM; concentration at 5 h [10]: 1.61 nM; concentration at 8 h [11]: 0.86 nM; concentration at 0.25 h [12]: 6.97 nM
O=C(CCCCCNC(=O)NC12CC3CC(CC(C3)C1)C2)N[C@@H](Cc1ccccc1)C(=O)N[C@@H](Cc1c[nH]c2ccccc12)C(=O)O		> 500		Ki [1]: 0.015 µM; concentration at 1 h [5]: 0.33 nM; concentration at 0.5 h [7]: 0.82 nM; AUC [13]: < 1.67 nM·h; concentration at 0.25 h [12]: 0.62 nM
O=C(CNC(=O)NC1CCCCC1)N[C@@H](Cc1cnc[nH]1)C(=O)O	> 100	> 500	36	
CC(C)[C@H](NC(=O)CNC(=O)NC1CCCCC1)C(=O)O	> 100	> 500	> 100	
O=C(CCCCCNC(=O)NC1CCCCC1)N[C@@H](Cc1cnc[nH]1)C(=O)O	> 100	> 500	0.06	
